The record followed here is ChEMBL document CHEMBL1629608, “Variations in amino acid composition of antisense peptide-phosphorodiamidate morpholino oligomer affect potency against Escherichia coli in vitro and in vivo” (Antimicrob Agents Chemother, 2009).

In brackets after ≈: the same amount, converted by molar mass. Activity calls are given as the source filed them.

The test system of series [1] is Escherichia coli. The series is described as follows: Antibacterial activity against Escherichia coli K-12 W3110 infected in mouse assessed as reduction of bacterial level in blood at 30 ug, ip administered 15 mins and 12 hrs postinfection measured after 2 hrs post dose relative to control. Also noted: scale not given: the % may be the effect or the level left. Format: functional, K-12 substr. W3110. A digest of the protocol:
(§1)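 Mice in groups of 3–7 were infected intraperitoneally with E. coli W3110 from an LB culture. They were dosed ip with 10–300 μg per dose at 15 min and 12 h postinfection. Controls were water or scrambled-sequence PPMO. Blood was taken at 2, 6, 12, 24 and 48 h, diluted and plated on LB for CFU/ml. Log CFU was compared by one-way ANOVA with Tukey-Kramer; mean ± SD.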

Series [2] relates to Escherichia coli. Kind of series: Antibacterial activity against Escherichia coli K-12 W3110 by microdilution method. Type of series: functional. The settings on record: K-12 substr. W3110. (In general: Dilution methods test growth across graded concentrations, often in twofold steps.)
For series [3], the system named is Escherichia coli. The series is described as follows: Antibacterial activity against Escherichia coli K-12 W3110 infected in mouse assessed as reduction of bacterial level in blood at 100 ug, ip administered 15 mins and 12 hrs postinfection measured after 12 hrs post dose relative to control. Format: functional, K-12 substr. W3110. Put shortly: as §1
Series [4] relates to Escherichia coli. Kind of series: Antibacterial activity against Escherichia coli K-12 W3110 infected in mouse assessed as reduction of bacterial level in blood at 300 ug, ip administered 15 mins and 12 hrs postinfection measured after 12 hrs post dose relative to control. Type of series: functional, K-12 substr. W3110. Put shortly: as §1
The subject of series [5] is Escherichia coli. Kind of series: Antibacterial activity against Escherichia coli K-12 W3110 infected in mouse assessed as increase of mouse survival at 30 to 300 ug, ip administered 15 mins and 12 hrs postinfection. To be noted: K-12 substr. W3110. Format: functional, organism-based. A digest of the protocol: (§2)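 Mice in groups of 3–7 were infected intraperitoneally with E. coli W3110 from an LB culture. They were treated ip at 15 min and 12 h postinfection with 10, 30, 100 or 300 μg per dose; 300 μg is noted as ~15 mg/kg. Controls were water or scrambled-sequence PPMO. Survival was followed to 48 h and analysed by the Kaplan-Meier method.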

The subject of series [6] is Escherichia coli. Kind of series: Antibacterial activity against Escherichia coli K-12 W3110 infected in mouse assessed as increase of mouse survival at 10 ug, ip administered 15 mins and 12 hrs postinfection. Format: functional, organism-based. Put shortly:
as §2

For series [7], the system named is Escherichia coli. Kind of series: Antibacterial activity against Escherichia coli K-12 W3110 infected in mouse assessed as reduction of bacterial level in blood at 100 ug, ip administered 15 mins and 12 hrs postinfection measured after 2 hrs post dose relative to control. Format: functional, organism-based. The settings on record: K-12 substr. W3110. Put shortly:
as §1

The test system of series [8] is Escherichia coli. The series is described as follows: Antibacterial activity against Escherichia coli K-12 W3110 infected in mouse assessed as reduction of bacterial level in blood at 300 ug, ip administered 15 mins and 12 hrs postinfection measured after 2 hrs post dose relative to control. Type of series: functional, K-12 substr. W3110. Put shortly: as §1
Series [9] concerns Escherichia coli. The series is described as follows: Antibacterial activity against Escherichia coli K-12 W3110 infected in mouse assessed as reduction of bacterial level in blood at 10 to 30 ug, ip administered 15 mins and 12 hrs postinfection measured after 2 hrs post dose relative to control. To be noted: K-12 substr. W3110. Format: functional, organism-based. Put shortly: as §1

For series [10], the system named is Escherichia coli. The series is described as follows: Antibacterial activity against Escherichia coli K-12 W3110 infected in mouse assessed as reduction of bacterial level in blood at 300 ug, ip administered 15 mins and 12 hrs postinfection measured after 6 hrs post dose relative to control. Format: functional, K-12 substr. W3110. A digest of the protocol:
as §1

Series [11] can be described thus: Toxicity in Escherichia coli K-12 W3110 infected ip dosed mouse. Format: organism-based. The settings on record: in vivo. Put shortly: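 E. coli K-12 W3110 was grown in LB broth for the inoculum and injected intraperitoneally into groups of 3–7 mice. Conjugates were given ip at 15 min and 12 h postinfection (10–300 μg per dose), with water or scrambled-sequence conjugate as controls. Blood drawn at 2, 6, 12, 24 and 48 h was diluted and plated on LB for CFU counts. Survival was followed by Kaplan-Meier, and log CFU was compared by ANOVA with Tukey-Kramer.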

In a further series the test system is Mus musculus. The series is described as follows: Toxicity in Escherichia coli K-12 W3110 infected mouse at 15 mg/kg, ip. Type of series: organism-based. On the set-up: dose 15 mg/kg, route intraperitoneal. The settings on record: in vivo. A digest of the protocol: as §2
A short description of series [12]: Therapeutic index, ratio of LD50 for Escherichia coli K-12 W3110 infected mouse to ED50 for Escherichia coli K-12 W3110. The settings on record: read-out: Ratio LD50/ED50.
Series [13] concerns Escherichia coli. The series is described as follows: Antibacterial activity against Escherichia coli K-12 W3110 infected in ip dosed mouse assessed as reduction of bacterial level in blood administered 15 mins and 12 hrs postinfection. Type of series: functional. The settings on record: K-12 substr. W3110, Blood. Put shortly:
as §1

The subject of series [14] is Escherichia coli. The series is described as follows: Antibacterial activity against Escherichia coli K-12 W3110 infected in mouse assessed as reduction of bacterial level in blood at 30 to 300 ug, ip administered 15 mins and 12 hrs postinfection measured after 2 hrs post dose relative to control. The settings on record: K-12 substr. W3110. Type of series: functional, organism-based. Put shortly: as §1

In series [15] the test system is Escherichia coli. The series is described as follows: Antibacterial activity against Escherichia coli K-12 W3110 infected in mouse assessed as reduction of bacterial level in blood at 100 to 300 ug, ip administered 15 mins and 12 hrs postinfection. Type of series: functional, K-12 substr. W3110. A digest of the protocol:
as §1

The subject of series [16] is Escherichia coli. The series is described as follows: Antibacterial activity against Escherichia coli K-12 W3110 infected in mouse assessed as increase of mouse survival at 100 ug, ip administered 15 mins and 12 hrs postinfection. Format: functional, organism-based. To be noted: K-12 substr. W3110. A digest of the protocol:
as §2

The subject of series [17] is Escherichia coli. Kind of series: Antibacterial activity against Escherichia coli K-12 W3110 infected in mouse assessed as increase of mouse survival at 300 ug, ip administered 15 mins and 12 hrs postinfection. Type of series: functional, organism-based. The settings on record: K-12 substr. W3110. A digest of the protocol:
as §2

The subject of series [18] is Escherichia coli. The series is described as follows: Antibacterial activity against Escherichia coli K-12 W3110 infected in mouse assessed as increase of mouse survival at 30 ug, ip administered 15 mins and 12 hrs postinfection. Type of series: functional, organism-based. The settings on record: K-12 substr. W3110. Put shortly:
as §2

For the molecule `Cc1cn([C@H]2CN(P(=O)(OC[C@@H]3CN(P(=O)(OC[C@@H]4CN(P(=O)(OC[C@@H]5CN(P(=O)(OC[C@@H]6CN(P(=O)(OC[C@@H]7CN(P(=O)(OC[C@@H]8CN(P(=O)(OC[C@@H]9CN(P(=O)(OC[C@@H]%10CNC[C@H](n%11cnc%12c(=O)[nH]c(N)nc%12%11)O%10)N(C)C)C[C@H](n%10cc(C)c(=O)[nH]c%10=O)O9)N(C)C)C[C@H](n9cnc%10c(=O)[nH]c(N)nc%109)O8)N(C)C)C[C@H](n8cnc9c(N)ncnc98)O7)N(C)C)C[C@H](n7cc(C)c(=O)[nH]c7=O)O6)N(C)C)C[C@H](n6cnc7c(N)ncnc76)O5)N(C)C)C[C@H](n5cnc6c(=O)[nH]c(N)nc65)O4)N(C)C)C[C@H](n4ccc(N)nc4=O)O3)N(C)C)C[C@@H](COP(=O)(N(C)C)N3C[C@@H](COP(=O)(N(C)C)N4C[C@@H](COP(=O)(N(C)C)N5CCN(C(=O)CCNC(=O)CCCCCNC(=O)[C@H](CCCNC(=N)N)NC(=O)CCCCNC(=O)[C@H](CCCNC(=N)N)NC(=O)[C@H](CCCNC(=N)N)NC(=O)CCCCNC(=O)[C@H](CCCNC(=N)N)NC(=O)[C@H](CCCNC(=N)N)NC(=O)CCCCNC(=O)[C@H](CCCNC(=N)N)NC(=O)[C@H](CCCNC(=N)N)NC(=O)CCCCNC(=O)[C@@H](N)CCCNC(=N)N)CC5)O[C@@H](n5ccc(N)nc5=O)C4)O[C@@H](n4cc(C)c(=O)[nH]c4=O)C3)O2)c(=O)[nH]c1=O` (some centres undefined), the Activity was 98% with Escherichia coli [1] and “Antagonist” in the series on Escherichia coli [6] (K-12 substr. W3110, filed as antagonist). This molecule also had an MIC against Escherichia coli [2] of 1.25 µM (≈ 7.02 µg/mL). Further, the log10cfu in the series on Escherichia coli [3] and with Escherichia coli [4] was 2.5 each time. Moreover, the result in the series on Escherichia coli [5] was Active.
In the case of `Cc1cn([C@H]2CN(P(=O)(OC[C@@H]3CN(P(=O)(OC[C@@H]4CN(P(=O)(OC[C@@H]5CN(P(=O)(OC[C@@H]6CN(P(=O)(OC[C@@H]7CN(P(=O)(OC[C@@H]8CN(P(=O)(OC[C@@H]9CN(P(=O)(OC[C@@H]%10CNC[C@H](n%11cnc%12c(=O)[nH]c(N)nc%12%11)O%10)N(C)C)C[C@H](n%10cc(C)c(=O)[nH]c%10=O)O9)N(C)C)C[C@H](n9cnc%10c(=O)[nH]c(N)nc%109)O8)N(C)C)C[C@H](n8cnc9c(N)ncnc98)O7)N(C)C)C[C@H](n7cc(C)c(=O)[nH]c7=O)O6)N(C)C)C[C@H](n6cnc7c(N)ncnc76)O5)N(C)C)C[C@H](n5cnc6c(=O)[nH]c(N)nc65)O4)N(C)C)C[C@H](n4ccc(N)nc4=O)O3)N(C)C)C[C@@H](COP(=O)(N(C)C)N3C[C@@H](COP(=O)(N(C)C)N4C[C@@H](COP(=O)(N(C)C)N5CCN(C(=O)CCNC(=O)CCCCCNC(=O)[C@H](CCCNC(=N)N)NC(=O)[C@H](Cc6ccccc6)NC(=O)[C@H](CCCNC(=N)N)NC(=O)[C@H](CCCNC(=N)N)NC(=O)NC(=O)[C@H](Cc6ccccc6)NC(=O)[C@H](CCCNC(=N)N)NC(=O)[C@H](CCCNC(=N)N)NC(=O)NC(=O)[C@H](Cc6ccccc6)NC(=O)[C@H](CCCNC(=N)N)NC(=O)[C@H](CCCNC(=N)N)NC(=O)NC(=O)[C@H](Cc6ccccc6)NC(=O)[C@@H](N)CCCNC(=N)N)CC5)O[C@@H](n5ccc(N)nc5=O)C4)O[C@@H](n4cc(C)c(=O)[nH]c4=O)C3)O2)c(=O)[nH]c1=O` (some centres undefined), the outcome with Escherichia coli [7] was Active. The log10cfu with Escherichia coli [8], in the series on Escherichia coli [10] and in the series with Escherichia coli [4] was 2 in each case. Also, the outcome in the series with Escherichia coli [9] was inactive. For the same molecule, the LD50 in series [11] was found to be 300 mg/kg. The Activity entry in the series on Mus musculus is “Non-toxic”. For the same molecule, the selectivity ratio in series [12] is 200. Also, it took 0.625 µM (≈ 3.71 µg/mL) to inhibit growth against Escherichia coli [2] (MIC). Moreover, the 50% effective dose (ED50) with Escherichia coli [13] was determined as 1.5 mg/kg.
Consider `Cc1cn([C@H]2CN(P(=O)(OC[C@@H]3CN(P(=O)(OC[C@@H]4CN(P(=O)(OC[C@@H]5CN(P(=O)(OC[C@@H]6CN(P(=O)(OC[C@@H]7CN(P(=O)(OC[C@@H]8CN(P(=O)(OC[C@@H]9CN(P(=O)(OC[C@@H]%10CNC[C@H](n%11cnc%12c(=O)[nH]c(N)nc%12%11)O%10)N(C)C)C[C@H](n%10cc(C)c(=O)[nH]c%10=O)O9)N(C)C)C[C@H](n9cnc%10c(=O)[nH]c(N)nc%109)O8)N(C)C)C[C@H](n8cnc9c(N)ncnc98)O7)N(C)C)C[C@H](n7cc(C)c(=O)[nH]c7=O)O6)N(C)C)C[C@H](n6cnc7c(N)ncnc76)O5)N(C)C)C[C@H](n5cnc6c(=O)[nH]c(N)nc65)O4)N(C)C)C[C@H](n4ccc(N)nc4=O)O3)N(C)C)C[C@@H](COP(=O)(N(C)C)N3C[C@@H](COP(=O)(N(C)C)N4C[C@@H](COP(=O)(N(C)C)N5CCN(C(=O)CCNC(=O)CCCCCNC(=O)[C@H](CCCNC(=N)N)NC(=O)CCCCCNC(=O)[C@H](CCCNC(=N)N)NC(=O)CCCCCNC(=O)[C@H](CCCNC(=N)N)NC(=O)CCCCCNC(=O)[C@H](CCCNC(=N)N)NC(=O)CCCCCNC(=O)[C@H](CCCNC(=N)N)NC(=O)CCCCCNC(=O)[C@@H](N)CCCNC(=N)N)CC5)O[C@@H](n5ccc(N)nc5=O)C4)O[C@@H](n4cc(C)c(=O)[nH]c4=O)C3)O2)c(=O)[nH]c1=O` (some centres undefined), for which the outcome in the series on Escherichia coli [14] and with Escherichia coli [16] was Active. Besides, the log10cfu in the series on Escherichia coli [15] is given as 3. Further, the result in the series on Escherichia coli [17], in the series with Escherichia coli [6] (K-12 substr. W3110) and with Escherichia coli [18] was inactive. For the same molecule, the Activity in the series with Escherichia coli [1] is on record as 88%. Besides, in the series on Escherichia coli [2], the minimum inhibitory concentration (MIC) was determined as 1.25 µM (≈ 6.84 µg/mL).

As a reminder, the MIC is the smallest concentration in the dilution series that meets the test's criterion for growth inhibition. A word on the LD50: it is the dose expected to kill half of the subjects tested. As a reminder, the ED50 is the dose that gives a 50% effect, or the effect in half of the subjects.
